From ChEMBL document CHEMBL1145431, “Improved anti-osteoporosis potency and reduced endometrial membrane hyperplasia during hormone replacement therapy with estrogen-RGD peptide conjugates” (2007)
Where a SMILES comes first, the peptide text is derived from it. The star is where a group is joined. X1 = C[C@]12CC[C@@H]3c4ccc(OCC(=O)*)cc4CC[C@H]3[C@@H]1CCC2O

Legend:
Mus musculus [1] = assay: Effect on mineral content in ovariectomized mouse at 0.1103 mmol/kg, ip once daily for 4 weeks; format: functional
Method in brief: (§1)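 Female Kuiming mice (7 weeks, 30.7 ± 3.1 g) ovariectomized, sham group abdominorotomy. From day 5, i.p. once daily for 4 weeks at 110.3 × 10-3 mmol/kg in 0.5% CMC. Left femur cleaned, length measured, defatted in chloroform-methanol (2:1, 2 × 3 h), dried 120 °C 6 h for dry weight, ashed 800 °C 8 h. Mineral content = ash/dry weight. Ash dissolved in 6 N HCl and diluted. Ca by o-methylphenolphthalein complexone, P by molybdenum blue. Lungs and livers weighed directly.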

Mus musculus [2] = assay: Effect on serum phosphorus level in ovariectomized mouse at 0.1103 mmol/kg, ip once daily for 4 weeks; format: functional
Method in brief: (§2)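 OVX Kuiming mice dosed i.p. daily for 4 weeks in 0.5% CMC. Blood taken retro-orbitally on the day after the last dose, stood 30 min, spun at 3000 g for 20 min, serum stored at -20 °C. Calcium by o-methylphenolphthalein complexone, phosphorus by molybdenum blue, ALP by activity with disodium phenylphosphate substrate.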

Mus musculus [3] = assay: Effect on spleen weight in mouse at 0.1103 mmol/kg, po; format: functional
Method in brief: (§3)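 Female Kuiming mice (7 weeks old, 30.7 ± 3.1 g) under abdominal OVX, sham group abdominorotomy only. From day 5 after surgery, dosed orally once daily for 4 weeks at 110.3 × 10-3 mmol/kg in 0.5% CMC (0.2 mL), vehicle group CMC alone. Blood drawn retro-orbitally, then left femur and organs removed under pentobarbital (40.0 mg/kg, i.p.).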

Mus musculus [4] = assay: Effect on lung weight in mouse at 0.011 mmol/kg, ip; format: functional
Method in brief: (§4)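 Dose-response in OVX Kuiming mice, i.p. daily for 4 weeks in 0.5% CMC at 11.03, 55.15 or 110.3 × 10-3 mmol/kg. Left femur: length, then defatting, drying at 120 °C for 6 h (dry weight), ashing at 800 °C for 8 h. Ash/dry ratio gives mineral content. Ash Ca and P measured colorimetrically. Liver, lung and spleen weighed directly. n = 12, ANOVA.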

Mus musculus [5] = assay: Effect on serum phosphorous level in mouse at 0.011 mmol/kg, ip; format: functional; conditions: in the assay text read “0.11 mmol/kg” for “0.011 mmol/kg”
Method in brief: (§5)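 Dose-response in OVX Kuiming mice, i.p. daily for 4 weeks in 0.5% CMC at 11.03, 55.15 or 110.3 × 10-3 mmol/kg. Serum from retro-orbital blood (3000 g, 20 min). Calcium by o-methylphenolphthalein complexone, phosphorus by molybdenum blue, ALP by activity on disodium phenylphosphate. n = 12, ANOVA.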

Mus musculus [6] = assay: Effect on femur ash weight in mouse at 0.1103 mmol/kg, po; format: functional; method in brief: as §3
Mus musculus [7] = assay: Effect on uterus weight in mouse at 0.011 mmol/kg, ip; format: functional
Method in brief: (§6)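 Dose study in abdominally ovariectomized female Kuiming mice (30.7 ± 3.1 g). Daily i.p. dosing in aqueous 0.5% CMC from day 5 after surgery for 4 weeks, at 110.3, 55.15 or 11.03 × 10-3 mmol/kg. Liver, lung, spleen and uterus were removed after pentobarbital euthanasia and weighed. n = 12, ANOVA, p < 0.05.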

Mus musculus [8] = assay: Effect on femur length in recipient mouse at 0.011 mmol/kg, ip; format: functional; method in brief: as §4
Mus musculus [9] = assay: Effect on phosphorus level in ovariectomized mouse at 0.1103 mmol/kg, ip once daily for 4 weeks; format: functional; method in brief: as §1
Mus musculus [10] = assay: Effect on lung weight in mouse at 0.1103 mmol/kg, po; format: functional; method in brief: as §3
Mus musculus [11] = assay: Effect on uterus weight in mouse at 0.055 mmol/kg, ip; format: functional; method in brief: as §6
Mus musculus [12] = assay: Effect on femur ash weight in recipient mouse at 0.055 mmol/kg, ip; format: functional; method in brief: as §4
Mus musculus [13] = assay: Effect on serum ALP level in mouse at 0.1103 mmol/kg, po; format: functional
Method in brief: (§7)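 Oral OVX Kuiming mouse model, dosed daily for 4 weeks at 110.3 × 10-3 mmol/kg in 0.5% CMC. Retro-orbital blood stood 30 min at room temperature and was spun at 3000 g for 20 min. Serum kept at -20 °C. Calcium read by o-methylphenolphthalein complexone, phosphorus by molybdenum blue, ALP by activity on disodium phenylphosphate substrate.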

Mus musculus [14] = assay: Effect on liver weight in mouse at 0.011 mmol/kg, ip; format: functional; method in brief: as §4
Mus musculus [15] = assay: Effect on dry weight of femurs in mouse at 0.1103 mmol/kg, po; format: functional, Femur; method in brief: as §3
Mus musculus [16] = assay: Effect on femur ash weight in recipient mouse at 0.011 mmol/kg, ip; format: functional; method in brief: as §4
Mus musculus [17] = assay: Effect on phosphorus level in mouse at 0.110 mmol/kg, po; format: functional; method in brief: as §3
Mus musculus [18] = assay: Effect on dry weight of femurs in ovariectomized mouse at 0.1103 mmol/kg, ip once daily for 4 weeks; format: functional, Femur; method in brief: as §1
Mus musculus [19] = assay: Effect on spleen weight in mouse at 0.055 mmol/kg, ip; format: functional; method in brief: as §4
Mus musculus [20] = assay: Effect on dry weight of femurs in recipient mouse at 0.055 mmol/kg, ip; format: functional, Femur; method in brief: as §4
Mus musculus [21] = assay: Increase in body weight in ovariectomized mouse at 0.1103 mmol/kg, ip once daily for 4 weeks; format: functional
Method in brief: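 Female Kuiming mice (30.7 ± 3.1 g) underwent abdominal OVX; the sham group had abdominorotomy only. From day 5 after surgery, i.p. dosing once daily for 4 weeks at 110.3 × 10-3 mmol/kg in aqueous 0.5% CMC. Body weight was recorded on the day of the last administration.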

Mus musculus [22] = assay: Effect on serum ALP level in mouse at 0.1103 mmol/kg, ip; format: functional; method in brief: as §2
Mus musculus [23] = assay: Effect on lung weight in mouse at 0.055 mmol/kg, ip; format: functional; method in brief: as §4
Mus musculus [24] = assay: Effect on liver weight in ovariectomized mouse at 0.110 mmol/kg, ip once daily for 4 weeks; format: functional; method in brief: as §1
Mus musculus [25] = assay: Effect on calcium level in ovariectomized mouse at 0.1103 mmol/kg, ip once daily for 4 weeks; format: functional; method in brief: as §1
Mus musculus [26] = assay: Effect on uterus weight in mouse at 0.1103 mmol/kg, po; format: functional
Mus musculus [27] = assay: Effect on serum ALP lavel in ovariectomized mouse at 0.1103 mmol/kg, ip once daily for 4 weeks; format: functional; method in brief: as §2
Mus musculus [28] = assay: Effect on mineral level in mouse femur at 0.055 mmol/kg, ip; format: functional; method in brief: as §4
Mus musculus [29] = assay: Effect on femur ash weight in ovariectomized mouse at 0.1103 mmol/kg, ip once daily for 4 weeks; format: functional; method in brief: as §1
Mus musculus [30] = assay: Effect on serum calcium level in mouse at 0.1103 mmol/kg, po; format: functional; method in brief: as §7
Mus musculus [31] = assay: Effect on serum ALP level in mouse at 0.055 mmol/kg, ip; format: functional; method in brief: as §5
Mus musculus [32] = assay: Effect on serum phosphorous level in mouse at […] mmol/kg, ip; format: functional; method in brief: as §2
Mus musculus [33] = assay: Effect on calcium level in mouse femur at 0.011 mmol/kg, ip; format: functional; method in brief: as §4
Mus musculus [34] = assay: Effect on liver weight in mouse at 0.055 mmol/kg, ip; format: functional; method in brief: as §4
Mus musculus [35] = assay: Effect on serum calcium level in mouse at 0.055 mmol/kg, ip; format: functional; method in brief: as §5
Mus musculus [36] = assay: Effect on serum calcium level in ovariectomized mouse at 0.1103 mmol/kg, ip once daily for 4 weeks; format: functional; method in brief: as §2
Mus musculus [37] = assay: Effect on phosphorous level in mouse femur at 0.055 mmol/kg, ip; format: functional; method in brief: as §4
Mus musculus [38] = assay: Effect on calcium level in mouse at 0.1103 mmol/kg, po; format: functional; method in brief: as §3

C[C@]12CC[C@@H]3c4ccc(OCC(=O)N[C@@H](CCCNC(=N)N)C(=O)NCC(=O)N[C@@H](CC(=O)O)C(=O)N[C@@H](Cc5ccccc5)C(=O)O)cc4CC[C@H]3[C@@H]1CCC2O (stereo partly specified) (X1-RGDF-OH)
Ratio (Mus musculus [1]): 0.585 | Activity (Mus musculus [2]): 1.605 mmol/L | Activity (Mus musculus [3]): 135 mg | Activity (Mus musculus [4]): 174 mg | Activity (Mus musculus [5]): 1.605 mmol/L | Activity (Mus musculus [6]): 28.7 mg | Activity (Mus musculus [7]): 60.6 mg | Activity (Mus musculus [8]): 1.623 cm | Activity (Mus musculus [9]): 25.46% | Activity (Mus musculus [10]): 165 mg | Activity (Mus musculus [11]): 55.3 mg | Activity (Mus musculus [12]): 31.6 mg | Activity (Mus musculus [13]): 33.7 U/L | Activity (Mus musculus [14]): 1.57 g | Activity (Mus musculus [15]): 63.1 mg | Activity (Mus musculus [16]): 20.8 mg | Activity (Mus musculus [17]): 25.532% | Activity (Mus musculus [18]): 64.2 mg | Activity (Mus musculus [19]): 123 mg | Activity (Mus musculus [20]): 53.9 mg | Activity (Mus musculus [21]): 33.1 g | Activity (Mus musculus [22]): 31.5 U/L | Activity (Mus musculus [23]): 155 mg | Activity (Mus musculus [24]): 1.395 g | Activity (Mus musculus [25]): 56.69% | Activity (Mus musculus [26]): 47.5 mg | Activity (Mus musculus [27]): 31.529 U/L | Ratio (Mus musculus [28]): 0.504 | Activity (Mus musculus [29]): 35.8 mg | Activity (Mus musculus [30]): 2.04 mmol/L | Activity (Mus musculus [31]): 33.746 U/L | Activity (Mus musculus [32]): 1.605 mmol/L | Activity (Mus musculus [33]): 42.9% | Activity (Mus musculus [34]): 1.407 g | Activity (Mus musculus [35]): 2.04 mmol/L | Activity (Mus musculus [36]): 2.005 mmol/L | Activity (Mus musculus [37]): 24.845% | Activity (Mus musculus [38]): 53.001%

CC(C)[C@H](NC(=O)[C@H](CC(=O)O)NC(=O)CNC(=O)[C@H](CCCNC(=N)N)NC(=O)COc1ccc2c(c1)CC[C@@H]1[C@@H]2CC[C@]2(C)C(O)CC[C@@H]12)C(=O)O (stereo partly specified) (X1-RGDV-OH)
Ratio (Mus musculus [1]): 0.63 | Activity (Mus musculus [2]): 1.6 mmol/L | Activity (Mus musculus [3]): 134 mg | Activity (Mus musculus [4]): 188 mg | Activity (Mus musculus [5]): 1.6 mmol/L | Activity (Mus musculus [6]): 33.7 mg | Activity (Mus musculus [7]): 55.7 mg | Activity (Mus musculus [8]): 1.64 cm | Activity (Mus musculus [9]): 24.991% | Activity (Mus musculus [10]): 163 mg | Activity (Mus musculus [11]): 57.6 mg | Activity (Mus musculus [12]): 32.3 mg | Activity (Mus musculus [13]): 34.521 U/L | Activity (Mus musculus [14]): 1.48 g | Activity (Mus musculus [15]): 68.4 mg | Activity (Mus musculus [16]): 20.6 mg | Activity (Mus musculus [17]): 24.997% | Activity (Mus musculus [18]): 63.7 mg | Activity (Mus musculus [19]): 140 mg | Activity (Mus musculus [20]): 57.5 mg | Activity (Mus musculus [21]): 35.2 g | Activity (Mus musculus [22]): 30.5 U/L | Activity (Mus musculus [23]): 179 mg | Activity (Mus musculus [24]): 1.363 g | Activity (Mus musculus [25]): 58.35% | Activity (Mus musculus [26]): 40.7 mg | Activity (Mus musculus [27]): 30.514 U/L | Ratio (Mus musculus [28]): 0.539 | Activity (Mus musculus [29]): 40 mg | Activity (Mus musculus [30]): 2.04 mmol/L | Activity (Mus musculus [31]): 32.786 U/L | Activity (Mus musculus [32]): 1.6 mmol/L | Activity (Mus musculus [33]): 42.1% | Activity (Mus musculus [34]): 1.462 g | Activity (Mus musculus [35]): 2.084 mmol/L | Activity (Mus musculus [36]): 2.003 mmol/L | Activity (Mus musculus [37]): 24.315% | Activity (Mus musculus [38]): 52.197%
